In ChEMBL document CHEMBL4316597, “Design, Synthesis, and Biological Evaluation of Itaconic Acid Derivatives as Potential Anti-Influenza Agents” (J Med Chem, 2019):
Calls of active or inactive are those of the source. The rule behind the calls is not given here.

Experiments:
Influenza A virus [1] = assay: Inhibition of viral protein sub-cellular distribution in Influenza A virus (A/WSN/33) infected in MDCK cells assessed as reduction in NS2 protein distribution to cytoplasm at 10 uM measured after 9 hrs post infection by IF-staining based microscopy; assay type: functional, organism-based; settings: A/WSN/1933(H1N1)
How it was run: (§1)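 MDCK cells grown on coverslips (2 × 10^5/well, 16 h), infected at MOI 0.1 for 1 h, washed, then kept in E0 with test compound (1 or 10 μM) or LMB 10 nM; DMSO 0.05% as mock. Fixed at 9 h pi in 4% paraformaldehyde and immunostained for M1, NP, NS2 or PA (1:50), with Hoechst nuclear stain. Viewed by confocal microscopy at 63×. NP nuclear/cytoplasmic intensity ratio quantified; three independent experiments.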

Influenza A virus [2] = assay: Antiviral activity against Influenza A virus A/TW/3446/02 (H3N2) infected in MDCK cells after 72 hrs by crystal violet-staining based assay; assay type: functional, organism-based
How it was run: (§2)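 Cells seeded at 2 × 10^4/well in E10 (DMEM, 10% FBS), 16–24 h at 37 °C/5% CO2, washed with DPBS, then infected at nine-fold TCID50 with or without serial compound concentrations. Influenza is run in MDCK and enterovirus/rhinovirus in RD. Incubated 72 h, fixed in 4% paraformaldehyde, stained with 0.1% crystal violet, and read for cell density. EC50 = 50% CPE inhibition by Reed–Muench; mean ± S.D. of at least three runs.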

Influenza A virus [3] = assay: Inhibition of viral protein synthesis in Influenza A virus (A/WSN/33) infected in MDCK cells assessed as effect on M1 protein level at 10 uM measured up to 9 hrs post infection by Western blot analysis; assay type: functional, organism-based; settings: A/WSN/1933(H1N1)
How it was run: (§3)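 MDCK cells (5 × 10^5/well) infected with A/WSN/33 at MOI 0.1, washed twice, then held in E0 with or without 10 μM compound. Lysed in Triton X-100/deoxycholate buffer, equal protein separated by SDS-PAGE, and immunoblotted for viral proteins with GAPDH as loading control. Time-course harvests up to 9 h pi.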

Erythrocyte = assay: Induction of hemagglutination in guinea pig RBC at serial dilution from 50 uM after 1 hr by HAI assay; assay type: cell-based, Cavia porcellus
How it was run: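 Virus titrated on 0.5% guinea pig RBCs to define 1 HA unit; 4 HA units used. Compound two-fold serially diluted from 50 µM and mixed with virus for 30 min at room temperature, or tested without virus for direct agglutination. 0.5% RBCs then added and agglutination scored after 1 h. DMSO/RBC-only and virus-only controls included.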

Influenza A virus [4] = assay: Inhibition of viral protein sub-cellular distribution in Influenza A virus (A/WSN/33) infected in MDCK cells assessed as reduction in M1 protein distribution to cytoplasm at 10 uM measured after 9 hrs post infection by IF-staining based microscopy; assay type: functional, organism-based; settings: A/WSN/1933(H1N1); how it was run: as §1
Influenza A virus [5] = assay: Inhibition of viral protein synthesis in Influenza A virus (A/WSN/33) infected in MDCK cells assessed as effect on HA protein level at 10 uM measured up to 9 hrs post infection by Western blot analysis; assay type: functional, organism-based; settings: A/WSN/1933(H1N1); how it was run: as §3
[6] = Selectivity ratio of CC50 for MDCK cells to EC50 for pandemic Influenza A virus A/TW/90206/09 (H1N1) SO4; assay type: toxicity; settings: dog, read-out: Ratio CC50/EC50
How it was run: (§4)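 MDCK cells (2 × 10^4/well, E10, 16–24 h) infected at nine-fold TCID50 with compound for 72 h, 37 °C, 5% CO2. Cells were fixed in 4% paraformaldehyde and stained with crystal violet; EC50 is from Reed–Muench. For CC50, cells had compound alone for 72 h, then MTT 3 h, DMSO, A570, Reed–Muench. SI = CC50/EC50; three independent experiments.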

[7] = Cytotoxicity against MDCK cells assessed as cell death after 72 hrs by MTT assay; assay type: cell-based, Canis lupus familiaris; settings: dog
How it was run: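 MDCK or RD cells at 2 × 10^4/well in E10, overnight at 37 °C/5% CO2, DPBS wash, then exposed to graded compound concentrations for 72 h. MTT added for 3 h, formazan dissolved in DMSO, absorbance read at 570 nm. CC50 (50% cell death) by Reed–Muench.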

[8] = Selectivity ratio of CC50 for MDCK cells to EC50 for Influenza A virus A/TW/00482/13; assay type: toxicity; settings: dog, read-out: Ratio CC50/EC50
How it was run: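 SI is calculated as CC50 (MDCK, 72 h MTT) divided by EC50 (72 h crystal-violet CPE assay in MDCK).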

[9] = Selectivity ratio of CC50 for MDCK cells to EC50 for Influenza A virus A/TW/03384/13; assay type: toxicity; settings: dog, read-out: Ratio CC50/EC50; how it was run: as §4
[10] = Selectivity ratio of CC50 for MDCK cells to EC50 for pandemic Influenza A virus A/TW/2235/09 (H1N1) SO4; assay type: toxicity; settings: dog, read-out: Ratio CC50/EC50; how it was run: as §4
Influenza A virus [11] = assay: Antiviral activity against pandemic Influenza A virus A/TW/2235/09 (H1N1) SO4 infected in MDCK cells after 72 hrs by crystal violet-staining based assay; assay type: functional, organism-based; settings: A/TW/2235/09 (H1N1) SO4, MDCK; how it was run: as §2
MDCK = assay: Inhibition of CRM1 in MDCK cells infected with Influenza A virus (A/WSN/33) assessed as reduction in CRM1-mediated viral protein nuclear export by measuring reduction in NP protein distribution to cytoplasm at 10 uM measured after 9 hrs post infection by IF-staining based microscopy; assay type: cell-based; settings: Canis lupus familiaris; how it was run: as §1
[12] = Selectivity ratio of CC50 for human RD cells to EC50 for Enterovirus A71 TW/2231/1998; assay type: toxicity; settings: read-out: Ratio CC50/EC50
How it was run: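 RD cells (2 × 10^4/well, DMEM 10% FBS, 16–24 h) infected with enterovirus at nine-fold TCID50 with compound, 72 h, 37 °C, 5% CO2. Cells were fixed in 4% paraformaldehyde, stained with 0.1% crystal violet, and EC50 taken by Reed–Muench. CC50 came from 72 h exposure of uninfected RD cells, MTT 3 h, A570, Reed–Muench. SI = CC50/EC50; three independent experiments.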

Influenza A virus [13] = assay: Inhibition of viral protein synthesis in Influenza A virus (A/WSN/33) infected in MDCK cells assessed as effect on PA protein level at 10 uM measured up to 9 hrs post infection by Western blot analysis; assay type: functional, organism-based; settings: A/WSN/1933(H1N1); how it was run: as §3
Influenza A virus [14] = assay: Inhibition of viral protein synthesis in Influenza A virus (A/WSN/33) infected in MDCK cells assessed as effect on NS2 protein level at 10 uM measured up to 9 hrs post infection by Western blot analysis; assay type: functional, organism-based; settings: A/WSN/1933(H1N1); how it was run: as §3
Influenza A virus [15] = assay: Inhibition of viral protein sub-cellular distribution in Influenza A virus (A/WSN/33) infected in MDCK cells assessed as reduction in PA protein distribution to cytoplasm at 10 uM measured after 9 hrs post infection by IF-staining based microscopy; assay type: functional, organism-based; settings: A/WSN/1933(H1N1); how it was run: as §1

C=C(CC(=O)Nc1ccc(F)cc1F)C(=O)Nc1ccc(F)cc1F
inhibition (Influenza A virus [1]): inactive | EC50 (Influenza A virus [2]): 4.6 µM | inhibition (Influenza A virus [3]): inactive | Activity (Erythrocyte): Non-Toxic | inhibition (Influenza A virus [4]): inactive | inhibition (Influenza A virus [5]): inactive | selectivity ratio [6]: 28 | CC50 at 72 h [7]: 84.7 µM | selectivity ratio [8]: 22 | selectivity ratio [9]: 23 | selectivity ratio [10]: 36 | EC50 (Influenza A virus [11]): 2360 nM | inhibition (MDCK): Active | selectivity ratio [12]: 16 | inhibition (Influenza A virus [13]): inactive | inhibition (Influenza A virus [14]): inactive | inhibition (Influenza A virus [15]): inactive
